Only some compounds are listed: those with a hit (about 3.7% of all), similar ones and a draw of the others.
KCNK3 block: human KCNK3 channel inhibition, primary screen; O14649; CHO-KCNK3 thallium flux, FluxOR fluorescence; active compounds read low; B-score at 10 µM; 0.84% of 340,000 active; AID 602410;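 active = B-score under library mean minus 4 SD, starting fluorescence ratio at most library mean plus 5 SD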;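 also: more negative B-score means stronger inhibition of thallium flux through KCNK3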
Kir21 block: Kir2.1 (mouse) channel inhibition | AID 1672 | 0.85% of 310,000 active | HEK293-Kir2.1, FluxOR thallium flux fluorescence; active compounds read low | B-score at 10 µM;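 active = fluorescence ratio B-score at or below minus 3 SD of library scores, with starting-brightness B-score within 2 SD, cut at about -4.2 in these data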;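 also: channel flux triggered by added potassium and thallium sulfate stimulus; B-score of peak minus minimum fluorescence over baseline after thallium stimulus; more negative B-score means stronger Kir2.1 block with less thallium influx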
KCNK9 inh: human KCNK9 channel inhibition. 1.2% of 310,000 active. HEK293 KCNK9, FluxOR thallium flux fluorescence; active compounds read low. AID 488922. Q9NPC2. B-score at 10 µM;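 active = ratio B-score over 3 SD below the library mean, with starting fluorescence within 5 SD of its mean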;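 also: negative B-score means less thallium flux so channel inhibition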
KCNQ1 act: human KCNQ1 channel potentiation or activation. P51787. CHO-K1 KCNQ1, thallium flux FluxOR fluorescence; active compounds read high. B-score at 10 µM. 0.35% of 310,000 active. AID 2648;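 active = fluorescence ratio B-score, a plate-corrected score, at least three library SD, with initial intensity B-score within 5 SD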
Target sequence (P51787 whole entry, looked up): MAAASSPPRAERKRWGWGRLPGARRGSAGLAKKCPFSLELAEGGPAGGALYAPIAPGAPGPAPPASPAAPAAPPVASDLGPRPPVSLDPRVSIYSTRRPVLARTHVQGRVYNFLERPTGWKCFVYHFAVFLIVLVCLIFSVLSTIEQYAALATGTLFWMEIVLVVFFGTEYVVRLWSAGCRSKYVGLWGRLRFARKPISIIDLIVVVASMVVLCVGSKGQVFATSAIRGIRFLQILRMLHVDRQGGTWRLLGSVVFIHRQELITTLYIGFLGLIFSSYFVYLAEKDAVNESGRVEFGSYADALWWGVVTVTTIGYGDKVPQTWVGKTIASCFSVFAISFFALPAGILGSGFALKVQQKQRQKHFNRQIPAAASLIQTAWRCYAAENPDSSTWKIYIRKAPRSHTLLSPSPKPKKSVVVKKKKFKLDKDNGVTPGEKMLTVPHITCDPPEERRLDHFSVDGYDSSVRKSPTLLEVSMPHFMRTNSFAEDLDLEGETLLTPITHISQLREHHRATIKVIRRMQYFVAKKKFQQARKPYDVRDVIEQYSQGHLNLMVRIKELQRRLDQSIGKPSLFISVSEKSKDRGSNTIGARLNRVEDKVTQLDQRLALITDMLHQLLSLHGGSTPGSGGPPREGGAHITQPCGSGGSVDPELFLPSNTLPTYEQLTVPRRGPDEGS
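Doses: Single concentration per compound, DMSO matched to controls | Test system: KCNQ1-transfected CHO-K1 cells | Timing: 90 min dye loading and 20 min compound exposure, both at room temperature | Measured by: Kinetic FluxOR thallium fluorescence, 10-s 1-Hz baseline, 110-s post-stimulus read | Medium: Assay buffer with matched DMSO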
hERG rescue: hERG (human) protection from proarrhythmic block. Q12809. CHO-hERG, FluxOR thallium flux, dofetilide IC70 present. activation (rescue from dofetilide block), less the hit threshold, % at 10 µM. 0.51% of 310,000 active. AID 1511;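 active = activation above the mean of controls blocked by dofetilide plus 5 SD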;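 also: thallium influx through hERG after potassium depolarization seen as dye fluorescence rise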
KCNQ1 block: human KCNQ1 channel inhibition; 1.3% of 310,000 active; P51787; CHO-K1 KCNQ1, FluxOR thallium flux fluorescence; active compounds read high; B-score at 10 µM;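 active = compounds whose thallium flux B-score, printed positive for inhibition, exceeds three library SD while starting fluorescence stays within three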;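 also: channel opened by potassium depolarization with thallium stimulus after 20 min compound exposure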
KCNK9 block conf: confirmation of human KCNK9 potassium channel inhibitors | shares compounds with KCNK9 inh | HEK293 KCNK9 cells, FluxOR thallium flux fluorescence | inhibition, % at 10 µM | 43% of 4,900 active | AID 492992;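 active = thallium signal inhibited by more than 5 SD of the compound-free buffer control wells, on both duplicate plates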
Kir2-1 spec: tests whether KCNK9 modulators also affect mouse Kir2.1; 4% of 4,900 active; inhibition, % at 10 µM; shares compounds with KCNK9 inh; AID 492993; Kir2.1 cells, FluxOR thallium flux fluorescence;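 active = thallium signal drop more than 5 SD beyond the mean of the no-compound control wells, seen in both duplicate plates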;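 also: signal is fluorescence rise after thallium addition divided by baseline fluorescence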
HEK293 Tl ctr: second check of KCNK9 modulator effects in non-induced HEK293 cells; shares compounds with KCNK9 inh; FluxOR thallium flux; inhibition, % at 10 µM; 40% of 4,900 active;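 active = thallium signal drop beyond 5 SD of the untreated control mean, on both duplicate plates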
A number is an active result; – = inactive; · = no result given.

SMILES	KCNK3 block	Kir21 block	KCNK9 inh	KCNQ1 act	hERG rescue	KCNQ1 block	KCNK9 block conf	Kir2-1 spec	HEK293 Tl ctr
Cc1nn(C)c(C)c1NC(=O)CSc1nc(C2CC2)nc2c1cnn2-c1ccccc1	–	–	–	–	–	–	·	·	·
COc1ccc(C(=O)NNC(=S)NC(=O)c2ccc(Cl)cc2)cc1	–	–	–	–	–	–	·	·	·
O=C(Nc1ccc(Br)cc1)C1CCN(C(=O)c2ccc(F)cc2)CC1	–	–	–	–	–	–	–	–	–
O=C(Nc1ccccc1)OC1CC2CC1C1CCCC21 (stereo not given)	–	–	–	–	–	–	–	–	–
Nc1ccc(C(=O)N2N=C(c3ccccc3)CC2(O)C(F)(F)F)cc1 (stereo not given)	–	–	–	–	–	–	·	·	·
COc1ccc(/C=C2\SC(=S)N(NS(=O)(=O)c3ccccc3)C2=O)c(OC)c1	–	–	–	19	–	–	–	–	–
Cc1cc(NC(=O)COC(=O)C2=NN(c3ccccc3)C(=O)CC2)c([N+](=O)[O-])cc1C	–	·	·	·	·	·	·	·	·
OCCC1CN(Cc2ccc3c(c2)CCO3)CCN1Cc1ccc(F)cc1 (stereo not given)	–	–	–	–	–	–	·	·	·
COCCN1Cc2cccc(C(=O)NC(C)CCc3ccco3)c2C1=O (stereo not given)	–	–	–	–	–	–	·	·	·
CCN(C(=O)c1cn(C)c(=O)c2ccccc12)c1ccccc1F	–	–	–	–	–	–	·	·	·
Cc1cccc(CNC(=O)C2CCC(=O)N(C3CC3)C2)c1 (stereo not given)	–	–	–	–	–	–	·	·	·
CC(=O)Nc1cc2c(c([N+](=O)[O-])c1C)C(C)(C)CC2(C)C	–	·	·	·	·	·	·	·	·
CCOCCn1c(=NC(=O)CSCC(=O)Nc2cc(C)on2)sc2cc(OC)ccc21	–	–	–	–	–	–	·	·	·
O=C(O)c1ccc(N2C(=O)CC(N3CCN(c4ccc(Cl)cc4)CC3)C2=O)cc1 (stereo not given)	–	–	–	–	–	–	·	·	·
O=C(NCC(c1ccco1)N1CCN(c2ccc(F)cc2)CC1)C1CCCCC1 (stereo not given)	–	–	-14	–	–	–	44%	–	38%
O=C(COC(=O)c1ccc(Br)cc1)NCCc1ccccc1	–	–	–	–	–	–	·	·	·
COC(=O)c1sc(NC(=O)CSc2n[nH]c(N)n2)c(C(=O)OC)c1C	–	–	–	–	–	–	·	·	·
CCOC(=O)C1=C(COC(=O)CCc2ccccc2)NC(=O)NC1C (stereo not given)	–	·	·	·	·	·	·	·	·
Cc1sc2nc(SCC(=O)N3CCOCC3)[nH]c(=O)c2c1-c1ccccc1	–	–	–	–	–	–	·	·	·
CC(=O)N1N=C(c2ccc(C)cc2)OC1c1ccc(C(C)C)cc1 (stereo not given)	–	–	–	–	–	–	–	–	30%
Cn1c(=O)c2c(ncn2CC(=O)OCC(=O)Nc2ccccc2)n(C)c1=O	–	–	–	–	–	–	·	·	·
COc1ccc(C(=O)CN2CCN(CCN3C(=O)c4cccc5cccc(c45)C3=O)CC2)cc1	–	–	–	–	–	–	–	–	–
CN1C(=O)C(C)(C)c2cc(S(=O)(=O)NCc3ccc(C(=O)NCc4ccco4)cc3)ccc21	–	–	–	–	–	–	·	·	·
Cc1cc(=O)oc2c(C)c(OC(C)C(=O)Nc3ccc(N4CCC(C)CC4)cc3)ccc12 (stereo not given)	–	–	–	–	–	–	·	·	·
N=c1c2c(ncn1Cc1ccco1)Oc1ccc3ccccc3c1C2c1ccccc1 (stereo not given)	–	–	–	–	–	–	·	·	·
COc1ccc(S[C@@H](CCN2CC[C@H](C)CCC2=O)c2ccccc2)cc1	–	·	·	·	·	·	·	·	·
CCc1cccc(OCC(=O)Nc2ccc(S(=O)(=O)N3CCCC3)cc2)c1	–	–	–	–	–	–	·	·	·
OCC1(Cc2ccccc2C(F)(F)F)CCN(Cc2ccccc2)CC1	–	–	–	–	–	–	–	–	–

From PubChem
